# Calls of active or inactive are those of the source. No cut-off for these calls is given here.
# Experiments:
# U-251 [1] = experiment: Growth inhibition of human U251 cells stably transfected with pGL2-TK-HRE plasmid after 24 hrs; type: cell-based; settings: u-251, 24 h
# [2] = biological target: T1, Hypoxia inducible factors; HIF-1-alpha, HIF-2-alpha (Homo sapiens, UniProt Q16665+Q99814); experiment: Inhibition of HIF1 activation in human U251 cells stably transfected in pGL2-TK-HRE plasmid under hypoxic condition after 16 to 24 hrs by luciferase reporter gene assay; type: cell-based; settings: u-251
# U-251 [3] = experiment: Growth inhibition of human U251 cells stably transfected with pGL3 plasmid after 24 hrs; type: cell-based; settings: u-251, 24 h
# MCF7 = experiment: Cytotoxicity against human MCF7 cells by MTT assay; type: functional
# How it was run: (§1)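 Cells were grown in MEM with 10% fetal calf serum, 0.1 g L⁻¹ penicillin G and 0.1 g L⁻¹ streptomycin sulfate. They were seeded into 96-well plates one day before dosing and incubated overnight at 37 °C. Compounds were dissolved in DMSO, diluted in medium to several concentrations and left on the cells for six days. Survival was read colorimetrically by MTT at 547 nm, with adriamycin as reference.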
# HT-29 = experiment: Cytotoxicity against human HT-29 cells by MTT assay; type: functional; how it was run: as §1
# A549 = experiment: Cytotoxicity against human A549 cells by MTT assay; type: functional
# U-251 [4] = experiment: Reduction in VEGF mRNA expression in wild type human U251 cells under hypoxic condition after 8 hrs; type: functional, cell-based
# How it was run: (§2)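 Wild-type U251 cells treated 8 or 16 h under hypoxia (1% O₂, 37 °C). Total RNA isolated; 500 ng reverse-transcribed (10 min 25 °C, 30 min 48 °C, 5 min 95 °C). VEGF or CA9 transcript quantified by real-time PCR on 5 ng cDNA in triplicate (2 min 50 °C, 10 min 95 °C, then 40 cycles of 15 s 95 °C and 1 min 60 °C).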
# U-251 [5] = experiment: Inhibition of HIF1alpha protein expression in wild type human U251 cells under hypoxic condition at 0.025 uM treated 16 hrs before hypoxia induction; type: functional, cell-based
# [6] = biological target: T1, Hypoxia inducible factors; HIF-1-alpha, HIF-2-alpha; experiment: Inhibition of HIF1 activation in human U251 cells stably transfected in pGL2-TK-HRE plasmid under hypoxic condition assessed as reduction of luciferase expression at 0.062 uM after 16 to 24 hrs by luciferase reporter gene assay; type: cell-based; set-up: scale not given: the % may be the effect or the level left; settings: U-251
# U-251 [7] = experiment: Reduction in carbonic anhydrase 9 mRNA expression in wild type human U251 cells under hypoxic condition at 0.1 uM after 8 hrs; type: functional, cell-based; how it was run: as §2
# [8] = biological target: T1, Hypoxia inducible factors; HIF-1-alpha, HIF-2-alpha; experiment: Inhibition of HIF1 activation in human U251 cells transiently transfected in pGL2-TK-HRE plasmid under hypoxic condition at 0.1 to 0.005 uM after 16 hrs by luciferase reporter gene assay; type: cell-based; settings: U-251
# How it was run: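 Wild-type U251 cells transiently transfected with pGL2-TK-HRE using Effectene for 16 h. Medium then changed and compound added for 16 h under hypoxia (1% O₂, 5% CO₂, 37 °C) or normoxia (21% O₂). Luciferase read with Steady Glo reagent.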
# [9] = biological target: T1, Hypoxia inducible factors; HIF-1-alpha, HIF-2-alpha; experiment: Inhibition of HIF1 activation in human U251 cells stably transfected in pGL3 plasmid under hypoxic condition assessed as reduction of luciferase expression at 0.062 uM after 16 to 24 hrs by luciferase reporter gene assay; type: cell-based; set-up: scale not given: the % may be the effect or the level left; settings: U-251
# U-251 [10] = experiment: Reduction in VEGF mRNA expression in wild type human U251 cells under hypoxic condition after 16 hrs; type: functional, cell-based; how it was run: as §2
# U-251 [11] = experiment: Reduction in carbonic anhydrase 9 mRNA expression in wild type human U251 cells under hypoxic condition at 0.1 uM after 16 hrs; type: functional, cell-based; how it was run: as §2
# U-251 [12] = experiment: Inhibition of HIF1alpha protein expression in wild type human U251 cells under hypoxic condition at 0.025 uM treated 8 hrs before hypoxia induction; type: functional, cell-based
SMILES,Activity (U-251 [1]),EC50 [2],Activity (U-251 [3]),GI50 (MCF7),GI50 (HT-29),GI50 (A549),other results
CO[C@H]1C[C@H](O[C@H]2CC[C@]3(C=O)[C@H]4CC[C@]5(C)[C@@H](C6=CC(=O)OC6)CC[C@]5(O)[C@@H]4CC[C@]3(O)C2)O[C@H](C)[C@H]1O[C@@H]1O[C@H](CO[C@@H]2O[C@H](CO)[C@@H](O)[C@H](O)[C@H]2O)[C@@H](O)[C@H](O)[C@H]1O,Non-toxic,0.04 µM,Non-toxic,,,,
CO[C@H]1C[C@H](O[C@H]2CC[C@]3(C=O)[C@H]4CC[C@]5(C)[C@@H](C6=CC(=O)OC6)CC[C@]5(O)[C@@H]4CC[C@]3(O)C2)O[C@H](C)[C@H]1O[C@@H]1O[C@H](CO)[C@@H](O)[C@H](O)[C@H]1O,Non-toxic,,Non-toxic,,,,
CO[C@H]1[C@H](O[C@H]2CC[C@]3(C=O)[C@H]4CC[C@]5(C)[C@@H](C6=CC(=O)OC6)CC[C@]5(O)[C@@H]4CC[C@]3(O)C2)O[C@H](C)C[C@H]1O[C@@H]1O[C@H](CO)[C@@H](O)[C@H](O)[C@H]1O,Non-toxic,0.6 µM,Non-toxic,0.01 µM,0.07 µM,0.008 µM,
Cc1cc(=O)c2c(O)cc(O[C@@H]3O[C@H](CO[C@@H]4O[C@@H](C)[C@H](O)[C@@H](O)[C@H]4O)[C@@H](O)[C@H](O)[C@H]3O)cc2o1,,,,0.8 µM,6 µM,0.4 µM,
COc1c(O[C@@H]2O[C@H](CO[C@@H]3O[C@@H](C)[C@H](O)[C@@H](O)[C@H]3O)[C@@H](O)[C@H](O)[C@H]2O)cc2oc(C)cc(=O)c2c1O,,,,0.8 µM,6 µM,0.4 µM,
CC[C@@]1(O)C(=O)OCc2c1cc1n(c2=O)Cc2cc3c(CN(C)C)c(O)ccc3nc2-1,,,,,,,Activity (U-251 [4]): inactive
C[C@@H]1O[C@@H](O[C@H]2CC[C@]3(C=O)[C@H]4CC[C@]5(C)[C@@H](C6=CC(=O)OC6)CC[C@]5(O)[C@@H]4CC[C@]3(O)C2)[C@H](O)[C@H](O)[C@H]1O [CONVALLATOXIN],Non-toxic,0.02 µM,Non-toxic,,,,Activity (U-251 [5]): Active; Activity [6]: 77%; Activity (U-251 [7]): Active; Activity [8]: Active; Activity [9]: 50%; Activity (U-251 [4]): Active; Activity (U-251 [10]): Active; Activity (U-251 [11]): Active; Activity (U-251 [12]): Active
COc1cccc2c1C(=O)c1c(O)c3c(c(O)c1C2=O)C[C@@](O)(C(=O)CO)C[C@@H]3O[C@H]1C[C@H](N)[C@H](O)[C@H](C)O1 [DOXORUBICIN],,0.12 µM,,0.1 µM,0.06 µM,0.007 µM,
COc1cc(O)c2c(=O)cc(C)oc2c1 [EUGENIN],,,,10 µM,25 µM,14 µM,
Cc1cc(=O)c2c(O)cc(O)cc2o1 [NOREUGENIN],,,,> 50 µM,> 50 µM,> 50 µM,
COc1c(O)cc2oc(C)cc(=O)c2c1O [PISONIN B],,,,> 450 µM,180 µM,225 µM,
C[C@]12CC[C@H]3[C@@H](CC[C@]4(O)C[C@@H](O)CC[C@]34C=O)[C@@]1(O)CC[C@@H]2C1=CC(=O)OC1 [STROPHANTHIDIN],Non-toxic,,Non-toxic,,,,
